Test results as given in publication PMC7927141 (Molecular Pharmaceutics, 2021).
Read-outs that look alike come from different tables or passages of the source.

Columns and labels:
[1] = tested on: cancer cells (Neuro2A, EGI-1, TFK-1, Mz-ChA-1); test: Association and uptake by flow cytometry and confocal microscopy; format: cell-based; conditions: 20 μM, flow cytometry
Procedure, shortened: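 5 × 10^5 cells/well, grown 18 h. Medium replaced by nonsupplemented medium containing 20 μM test compound, free (0.4% DMSO final) or micelle-loaded, or Cy5-labelled micelles at 0.3 mg/mL. Incubated 1 or 4 h, rinsed twice with PBS, trypsinized, analysed by flow cytometry. Confocal imaging on coverslips after 0.5, 1 and 4 h at 37 °C, excitation 405/633 nm.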

Neuro2A cells = test: In vitro cytotoxicity, SRB total protein assay, Neuro2A; format: cell-based, murine
Procedure, shortened: (§1)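 Cells grown in RPMI 1640 with 10% FBS, penicillin/streptomycin and 2 mM L-glutamine at 37 °C, 5% CO2. Seeded at 5 × 10^4 cells/well and cultured 24 h. Then exposed 24, 48 or 72 h to free test compound (DMSO, 0.4% v/v final) or micelle-loaded test compound in HBS, 0–200 μM; HBS controls. After PBS wash, SRB total protein read at 564 nm, normalized to control. IC50 from sigmoidal variable-slope nonlinear regression.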

EGI-1 cells = test: In vitro cytotoxicity, SRB total protein assay, EGI-1; format: cell-based; conditions: Homo sapiens
Procedure, shortened: as §1

Mz-ChA-1 cells = test: In vitro cytotoxicity, SRB total protein assay, Mz-ChA-1; format: cell-based, human
Procedure, shortened: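 Mz-ChA-1 cells in RPMI 1640 with 10% FBS, penicillin/streptomycin and 2 mM L-glutamine at 37 °C, 5% CO2. Seeded at 25 × 10^4 cells/well for slow growth, cultured 24 h. Then 24, 48 or 72 h with free test compound (DMSO, 0.4% v/v final) or micelle-encapsulated test compound in HBS, 0–200 μM; HBS-treated controls. PBS wash, SRB protein stain, absorbance 564 nm, viability versus control. IC50 by sigmoidal variable-slope curve fit.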

Sk-ChA-1 cells = test: In vitro cytotoxicity, SRB total protein assay, Sk-ChA-1; format: cell-based; conditions: Homo sapiens
Procedure, shortened: as §1

TFK-1 cells = test: In vitro cytotoxicity, SRB total protein assay, TFK-1; format: cell-based; conditions: Homo sapiens
Procedure, shortened: as §1

[2] = Circulation kinetics of Cy7-labeled curcumin micelles in mice; format: in vivo, BALB/c mice
Procedure, shortened: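 Female mice received 9% (w/w) curcumin-loaded Cy7-labelled mPEG-b-p(HPMA-Bz) micelles i.v. (500 mg polymer/kg, 100–200 μL). EDTA blood was drawn submandibularly at 1 min (set as 100% dose), 10 min and 1 h, and by cardiac puncture at 4 and 24 h. Plasma was ACN-extracted (1:4) and assayed for curcumin by C18 RP-HPLC at 425/254 nm. Parameters came from two-compartmental analysis.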

[3] = Biodistribution of Cy7-labeled curcumin micelles in mice; format: in vivo, BALB/c mice; conditions: 4 and 24 h post-administration, iv 50 mg curcumin/kg in micelles
[4] = cited from earlier work
[5] = tested on: different types of cancer cell lines; conditions: cited from earlier work
[6] = read-out: IC50 after 48 and 72 h
[7] = female, BALB/c, mouse, plasma, iv, 7.8 mg/kg
[8] = iv, 50 mg curcumin/kg, two-compartmental

**Q.** Which “time of incubation until intracellular detection” value [1] does the source give for COc1cc(/C=C/C(=O)CC(=O)/C=C/c2ccc(O)c(OC)c2)ccc1O [free curcumin, curcumin] here?
**A.** ≤ 1 h

**Q.** And the IC50 (Neuro2A cells; 24 h exposure)?
**A.** 83.8 ± 13.5 µM

**Q.** And the IC50 (Neuro2A cells; Mus musculus, N2a, 24 h, 24 h exposure)?
**A.** 84 µM

**Q.** And the IC50 (Neuro2A cells; Mus musculus, N2a, 48 h, 48 h exposure)?
**A.** 15.6 ± 0.8 µM

**Q.** And the IC50 (Neuro2A cells; Mus musculus, N2a, 72 h, 72 h exposure)?
**A.** 23.3 ± 1.2 µM

**Q.** And the IC50 (EGI-1 cells; EGI-1, 24 h)?
**A.** 21.7 ± 0.5 µM

**Q.** And the IC50 (EGI-1 cells; EGI-1, 48 h)?
**A.** 18.2 ± 0.3 µM

**Q.** And the IC50 (EGI-1 cells; EGI-1, 72 h)?
**A.** 19.1 ± 0.3 µM

**Q.** And the IC50 (EGI-1 cells; EGI-1, read-out: IC50 after 48 and 72 h)?
**A.** ~20 µM

**Q.** And the IC50 (Mz-ChA-1 cells; Homo sapiens, 24 h, Mz-ChA-1, 24 h exposure)?
**A.** 48 µM

**Q.** And the IC50 (Mz-ChA-1 cells; Homo sapiens, 48 h, Mz-ChA-1, 48 h exposure)?
**A.** 38.4 ± 1.4 µM

**Q.** And the IC50 (Mz-ChA-1 cells; Homo sapiens, 72 h, Mz-ChA-1, 72 h exposure)?
**A.** 37.8 ± 1.1 µM

**Q.** What about the IC50 (Mz-ChA-1 cells; Mz-ChA-1, 24 h exposure) of the same compound?
**A.** 47.6 ± 1.6 µM

**Q.** And the IC50 (Sk-ChA-1 cells; 24 h)?
**A.** 33.9 ± 1.3 µM

**Q.** What about the IC50 (Sk-ChA-1 cells; 48 h) of the same compound?
**A.** 21.5 ± 0.4 µM

**Q.** What about the IC50 (Sk-ChA-1 cells; 72 h) of the same compound?
**A.** 21.3 ± 0.4 µM

**Q.** And the IC50 (Sk-ChA-1 cells; [6])?
**A.** ~20 µM

**Q.** And the IC50 (TFK-1 cells; 24 h)?
**A.** 27.7 ± 0.9 µM

**Q.** What about the IC50 (TFK-1 cells; 48 h) of the same compound?
**A.** 20.1 ± 0.9 µM

**Q.** What about the IC50 (TFK-1 cells; 72 h) of the same compound?
**A.** 17.5 ± 0.5 µM

**Q.** What about the IC50 (TFK-1 cells; [6]) of the same compound?
**A.** ~20 µM

**Q.** What about the “t1/2α relative to that reported for free curcumin” value ([2]; curcumin after iv curcumin-loaded micelles vs literature free curcumin) of the same compound?
**A.** ~5 times

**Q.** And the AUC(0-inf) [2, 7]?
**A.** 319 µg·h/mL

**Q.** And the clearance [2, 7]?
**A.** 2.62 mL/min/kg

**Q.** What about the “initial phase t1/2α” value ([2]; iv, 50 mg curcumin/kg as curcumin-loaded micelles) of the same compound?
**A.** 6.7 min

**Q.** And the V1 [2, 8]?
**A.** 0.086 L/kg

**Q.** What about the V2 [2, 8] of the same compound?
**A.** 0.344 L/kg

**Q.** What about the “loaded curcumin eliminated during the first hour” value ([2]; iv, 50 mg/kg curcumin in micelles) of the same compound?
**A.** 90%

**Q.** And the “curcumin concentration in the different organs” value [3]?
**A.** 0.2–3 μg/g tissue

**Q.** And the AUC ([4]; 50 mg/kg in mice, noncompartmental analysis, ref 63 (Gao et al.))?
**A.** 60.3 µg·h/mL

**Q.** And the “normalized AUC” value ([4]; two studies)?
**A.** 1.2 (μg·h/mL)/(mg/kg)

**Q.** What about the IC50 ([5]; read-out: IC50 mean ± SD) of the same compound?
**A.** 21 ± 17 µM

**Q.** What about the IC50 ([5]; read-out: IC50 range) of the same compound?
**A.** 1 to 100 µM
